Source: PubChem BioAssay (Sanford-Burnham Center for Chemical Genomics)
FAS-TE inh – inhibitors of human fatty acid synthase thioesterase domain. P49327. recombinant FAS-TE, OMFH fluorogenic substrate, fluorescence endpoint. inhibition, % at 15 µM. 360,000 tested, 0.67% active;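 active = compounds whose normalised, plate-corrected inhibition of enzyme fluorescence in the single-dose primary screen is 50% or more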;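 also: 0% = DMSO with enzyme and 100% = substrate without enzyme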
LMPTP block – LMPTP (human) inhibition. P24666. recombinant LMPTP-A, OMFP fluorogenic substrate, fluorescence intensity. inhibition, % at 20 µM. 360,000 tested, 0.22% active. AID 651560;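 active = compounds that cut the enzyme signal by at least half of the control window in the single-dose screen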;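 also: plate controls were DMSO wells with enzyme plus substrate for no effect and substrate without enzyme for full effect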
Target sequence (P24666 whole entry, looked up): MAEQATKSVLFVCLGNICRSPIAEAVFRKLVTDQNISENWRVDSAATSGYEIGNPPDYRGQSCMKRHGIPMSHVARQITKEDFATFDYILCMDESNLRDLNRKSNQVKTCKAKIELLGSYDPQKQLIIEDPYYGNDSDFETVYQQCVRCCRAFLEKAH
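Test system: LMPTP-A phosphatase enzyme; input: 0.625 nM LMPTP-A final; reagent: OMFP substrate, 400 µM final; compound dosing: 20 µM single dose, 3% DMSO; incubation: 50 min dark incubation at room temperature; measured by: endpoint fluorescence intensity from OMFP dephosphorylation; measure: % inhibition relative to no-enzyme and uninhibited control wells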
STEP inh – blocks human striatal-enriched tyrosine phosphatase. P54829. recombinant STEP, OMFP fluorogenic substrate, fluorescence. inhibition, % at 20 µM. 360,000 tested, 0.25% active. AID 588621;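 active = inhibition at 20 µM, scaled per plate between control wells, above about 37%, limit read from the data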;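 also: 0% = DMSO with enzyme and substrate and 100% = substrate only without enzyme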
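Material: STEP (striatal-enriched tyrosine phosphatase) enzyme, cell-free | Medium: 50 mM Bis-Tris pH 6.0 with 2.5 mM DTT and 0.005% Tween 20 | Read-out: Percent inhibition scaled to no-enzyme and uninhibited-enzyme controls, plate-pattern corrected | Signal: Fluorescence read at 480 nm ex / 540 nm em | Times: 20 min reaction, room temperature, in the dark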
SUMO1 PPI mod – modulators of human SUMO1-mediated protein-protein interactions. 360,000 tested, 0.33% active. inhibition, % at 20 µM. SUMO1 binding to a labelled peptide, TR-FRET, 1 h. P63165; in the data active = inhibition above about 37%
Target sequence (P63165 whole entry, looked up): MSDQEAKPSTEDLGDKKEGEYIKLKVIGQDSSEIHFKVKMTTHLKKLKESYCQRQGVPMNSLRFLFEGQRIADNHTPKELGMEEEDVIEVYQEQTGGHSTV
Scp-1 inhibitor – Scp-1 (human) phosphatase inhibition; 340,000 tested, 0.88% active; Q9GZU7; inhibition, % at 20 µM; Recombinant Scp1, phosphopeptide, malachite green phosphate absorbance; AID 493091;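 active = inhibition above about 50% at 20 µM, limit read from the data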;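 also: plate controls were DMSO wells with enzyme for no effect and wells lacking enzyme for full effect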
Target sequence (Q9GZU7 76-261 limits assumed): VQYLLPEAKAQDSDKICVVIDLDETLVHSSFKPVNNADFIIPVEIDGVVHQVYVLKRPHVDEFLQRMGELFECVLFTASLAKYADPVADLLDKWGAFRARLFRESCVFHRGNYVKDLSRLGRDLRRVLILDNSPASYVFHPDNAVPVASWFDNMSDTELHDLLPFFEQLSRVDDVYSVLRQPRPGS
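Material – SCP-1 phosphatase catalytic domain, residues 76-261 · Buffer or medium – Acidic Tris acetate buffer with magnesium and detergent · Also added – Phospho 17-mer peptide substrate · Compound – single 20 µM dose, 1% DMSO · Times – 45 min room-temperature reaction, 5 min colour, 30 min stabiliser · Technique – Phosphate-binding colour reagent, absorbance read at 630 nm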
* = called active by the depositor; . = no result shown. Shown are actives, neighbours in structure and some others; about 1.9% of the full set was active somewhere.

SMILES	FAS-TE inh	LMPTP block	STEP inh	SUMO1 PPI mod	Scp-1 inhibitor
COc1ccc(CN2C(=O)CCCC2(C)c2nc3ccccc3[nH]2)cc1 (configuration not stated)	-10	-1	.	7	.
O=C(O)c1cc([N+](=O)[O-])ccc1NCCCc1ccccc1	3	-1	0	-20	-9
O=C(c1sc2ccccc2c1Cl)N1CCN(CCc2ccccn2)CC1	-5	-1	-4	2	0
C/C(=N\Nc1ccc(C(=O)O)cc1)c1ccc(Br)cc1	2	3	30	1	52*
CCCC(C)NC(=O)c1cc(C(=O)OC)cc([N+](=O)[O-])c1 (configuration not stated)	20	0	1	-23	-4
Clc1cccc(Cl)c1Cn1cnc(=NCc2ccco2)c2[nH]cnc21	-18	84*	4	2	6
CSc1ccc(CN2CCC(C)(Oc3ccc(C(C)=O)cc3)C2)cc1 (configuration not stated)	2	3	3	-3	.
C[C@@H]1CN([C@@H](C)CO)C(=O)c2cc(NC(=O)C3CC3)ccc2O[C@@H]1CN(C)C(=O)NC1CCCCC1	-9	0	0	4	-3
COc1ccc2nc3cc(Cl)ccc3c(Nc3cc(CN4CCCC4)c(O)c(CN4CCCC4)c3)c2n1	-3	50*	14	-60	.
Nc1nn2c(-c3ccccc3)cc(=O)[nH]c2c1N=Nc1ccc(Br)cc1	37	56*	14	-3	13
CC[C@@]12C(=O)N(c3cccc(Br)c3)C(=O)N1[C@H](c1ccc(Br)cc1)[C@@H]1C(=O)N(C(C)(C)C)C(=O)[C@@H]12	58*	1	-3	-4	-9
O=C(COc1ccccc1Cl)NCCCNC(=O)c1ccco1	-1	0	0	-3	-8
Cc1csc(NC(=O)CSc2nnc(NC(=O)NC(C)(C)C)s2)n1	-2	1	2	1	-3
CC(C)(C)NC(=O)C(c1ccco1)N(Cc1ccc2c(c1)OCO2)C(=O)c1snc(C(N)=O)c1N (configuration not stated)	2	1	0	-12	-3
Cc1c(Br)c([N+](=O)[O-])nn1CC(=O)NCCc1ccc(Cl)cc1	43	1	0	43*	0
O=C(NCc1cccnc1)C1CC(c2ccccc2Cl)=NO1 (configuration not stated)	-5	0	0	-1	3
CC[n+]1ccc2cc(OC)c(OC)cc2c1Cc1ccc(OC)c(OC)c1	-5	-1	-2	-2	96*
O=C(Nc1cccc(Cl)c1)c1cccc(Oc2ccc([N+](=O)[O-])cc2Cl)c1	25	2	-2	-3	-5
COc1ccc(C(=O)O/N=C(/c2ccccc2)c2ccncc2)cc1OC	-8	1	-3	0	-6
Cn1cnnc1SCC(=O)Nc1ncc([N+](=O)[O-])s1	-3	22	7	4	75*
COc1cccc(OC)c1C(=O)Nc1cc2c(cc1N1CCOCC1)n(C)c(=O)n2C	-7	0	-2	6	-14
CCc1ccc(CN2CCCC(C(=O)Nc3ccc(-c4cscn4)cc3)C2)o1 (configuration not stated)	0	2	0	0	-1
CCOc1cccc(C(=O)Nc2nc(-c3ccc(S(=O)(=O)N4CCOCC4)cc3)cs2)c1	10	1	-4	0	-7
CCCCn1nnnc1C(c1ccccc1)N1CCN(c2ccc(F)cc2)CC1 (configuration not stated)	20	2	.	1	.
C=CCOC(=O)c1cc(-c2ccc(/C=C3\C(=O)NC(=O)C(C#N)=C3C)o2)ccc1Cl	7	23	4	43*	87*
SMILES	FAS-TE inh	LMPTP block	STEP inh	SUMO1 PPI mod	Scp-1 inhibitor
O=C(N=Nc1c(O)[nH]c2ccc(F)cc12)c1ccc(NS(=O)(=O)c2cccs2)cc1	-1	53*	2	-4	-10
O=C(c1ccccc1)N1CCC(c2nc3c(nnn3Cc3ccco3)c(=O)[nH]2)CC1	-9	-1	1	53*	3
O=C(C[n+]1cccc(C(=O)Nc2ccccc2)c1)c1ccc(Cl)cc1	-1	-2	.	-12	.
CN(C)c1ccc(C=c2c3ccccc3n3c2c2ccccc2[n+]3C)cc1	3	78*	37	119*	-8
CN1CCN(C(=O)c2cnn(-c3ccccc3)c2NC(=O)c2ccccc2Cl)CC1	-6	0	1	55*	-5
O=C(CSC(=S)N1CCCCC1)Nc1nc(-c2ccccc2)c(-c2ccccc2)o1	24	3	3	51*	1
O=C(O)[C@@H]1[C@H]2C[C@H]3c4[nH]c5ccccc5c4CCN3C[C@@H]2CC[C@@H]1O	-22	60*	-2	25	-9
CC(C)C(=O)Nc1ccc(C(=O)N/N=C/C2CC3C=CC2C3)cc1 (configuration not stated)	-11	-1	1	40*	-3
CCN1/C(=C/c2ccc3cc(C)ccc3[n+]2CC)Sc2ccccc21	-34	72*	11	-124	32
CCCN(C(=O)Cc1c(C(=O)O)n(C)c2ccccc12)c1cccc(C)c1	6	-1	3	9	-8
O=c1c(-c2ccccc2)nnc2sc(COc3ccc(Br)cc3)nn12	-3	-1	-3	1	6
O=C1C=C(O)c2c(O)cc(O)c(O)c2C1=O	3	76*	95*	12	47
Cc1ccc(C(C)C)c(OCC(=O)OCC(=O)c2c(N)n(C)c(=O)n(C)c2=O)c1	13	0	2	1	-3
O=C(Nc1cnccn1)c1ccc(F)cc1Cl	-4	-2	-2	0	-1
O=C(Nc1ccccc1)c1cn(CCBr)cn1	-6	-1	0	-5	5
O=c1cc(-c2cc3ccccc3o2)c2cc(O)ccc2o1	1	58*	12	-7	28
CCc1nc(N)nc(N)c1-c1ccc(N(C)Cc2ccccc2)c([N+](=O)[O-])c1	-8	79*	0	-19	0
CCc1ccc(CNC(=O)Cc2ccc(NC(=O)C3=C(C)OCCS3)cc2)cc1	-1	6	2	2	85*
CC(=O)N1CCN(C(=O)CNC(=O)c2ccc(C)s2)CC1	-5	0	0	4	-8
C#Cc1ccc([C@@H]2C=C(C(=O)NCc3ccccc3)O[C@H](OCc3ccc(CO)cc3)C2)cc1	7	3	-1	-1	-6
NS(=O)(=O)c1ccc(N/N=C/c2ccccc2Br)cc1	14	4	-3	60*	-2
CCCCn1nc(NC(=O)COC)c2cc3ccc(C)cc3nc21	-5	2	-6	-6	52*
